In ChEMBL document CHEMBL1129265, “Synthesis and characterization of pseudopeptide bradykinin B2 receptor antagonists containing the 1,3,8-triazaspiro[4.5]decan-4-one ring system” (J Med Chem, 1996) one finds Ki and ED50 data, which are given here for six compounds.

One experiment deals with T1, B2 bradykinin receptor (Homo sapiens, UniProt P30411).
T1 sequence (P30411 whole entry): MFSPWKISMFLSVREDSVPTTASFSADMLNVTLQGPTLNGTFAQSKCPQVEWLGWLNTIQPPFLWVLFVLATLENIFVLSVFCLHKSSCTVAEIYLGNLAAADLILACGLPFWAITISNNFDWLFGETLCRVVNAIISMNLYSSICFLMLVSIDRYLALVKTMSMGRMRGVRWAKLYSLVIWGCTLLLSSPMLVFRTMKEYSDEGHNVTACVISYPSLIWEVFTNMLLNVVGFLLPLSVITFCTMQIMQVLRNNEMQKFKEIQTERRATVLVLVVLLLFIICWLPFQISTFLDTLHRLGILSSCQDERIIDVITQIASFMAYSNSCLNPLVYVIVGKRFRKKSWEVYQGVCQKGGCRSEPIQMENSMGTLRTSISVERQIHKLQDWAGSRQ
Description: Affinity to human Bradykinin receptor B2 in CHO cell membranes determined by displacement of [3H]-NPC 17731. In outline:
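Membranes from CHO/K cells transfected with human B2 receptor, grown in Ham's F12 with 10% FBS and 500 ug/mL G418. Buffer: 25 mM TES, 1 mM 1,10-phenanthroline, pH 6.8, with bacitracin and 0.1% BSA. Competition versus [3H]NPC-17731, 15 pM final. 1 uM bradykinin defines nonspecific binding. 90 min at 25 °C, then filtration on PEI-soaked GF/B and scintillation counting. n=3.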

For another experiment, the species on record is Oryctolagus cuniculus. Nature of the experiment: Pharmacological profile in bradykinin induced assay in rabbits ([…]). Format: functional. The procedure, abridged: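 Male New Zealand white rabbits, 1.5–2.0 kg, acepromazine premedicated, pentobarbital anesthetized. Carotid catheter records mean arterial pressure continuously. Three bolus bradykinin doses (1 ug/kg iv) set baseline. Antagonist in saline is then given iv at rising doses (0.03–1000 ug/kg), each followed after 5 min by a bradykinin bolus. Percent inhibition of hypotension per animal; ED50 by probit; n=4.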

For the next experiment, the species on record is Rattus norvegicus. Description: Pharmacological profile in bradykinin induced assay in rats ([…] in rats). Format: functional. In outline: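 Anesthetized Sprague–Dawley rats, carotid mean arterial pressure, jugular iv dosing, tracheotomy. After 30 min stabilization, three bradykinin injections (12 ug/kg iv, 5 min apart) set baseline hypotension. Test agent is given iv 10–15 min later, followed 5 min after by bradykinin challenge. Successive increasing doses give a cumulative dose–response; ED50 reported, n=4.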

As usually defined, the Ki is the dissociation constant of the complex between target and ligand, obtained from inhibition or displacement. High values mean lower affinity, low ones higher affinity. The compound `CCCN1CN(CC(C)=O)C(=O)C12CCN(C)CC2` registered an inhibition constant (Ki) at B2 bradykinin receptor of 27 nM. Same read-out and setting: in the case of `CC(=O)CN1CN(CCc2ccccc2)C2(CCN(C)CC2)C1=O` it was 0.15 nM. Compound `CC(=O)CN1CN(CC2CCCCC2)C2(CCN(C)CC2)C1=O` showed a Ki on B2 bradykinin receptor of 6.8 nM. One may read the ED50 as the dose that gives a 50% effect, or the effect in half of the subjects. For the compound `CC(=O)CN1CN(C2CCCCC2)C2(CCN(C)CC2)C1=O`, the median effective dose (ED50) was determined as 0.0086 mg/kg in the experiment listed under Oryctolagus cuniculus and 0.6 mg/kg in the experiment listed under Rattus norvegicus. Also, on B2 bradykinin receptor, the affinity corresponds to a Ki of 0.57 nM. Taken in the same sequence, the figures for `CC(=O)CN1CN(c2ccccc2)C2(CCN(C)CC2)C1=O` were 0.0221 mg/kg, 0.4 mg/kg and 7.7 nM. Consider `CC(=O)CN1CN(c2ccc(C)cc2)C2(CCN(C)CC2)C1=O`, for which, on B2 bradykinin receptor, the affinity corresponds to a Ki of 6.3 nM.
